Test results taken from PMC11827156 (Malaria Journal, 2025).
Read-outs that look alike come from different tables or passages of the source.

Tests used:
[1] = target: P. falciparum PfSR25− (serpentine receptor 25 knockout strain); test: Comparative IC50 screening, 3D7 versus serpentine receptor 25 knockout strain; format: cell-based, Plasmodium falciparum; details: 72 h, 0.0019–2 µM, Student's t test
Outline: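 Asynchronous 3D7 and PfSR25− cultures (37 °C, 90% N2/5% O2/5% CO2) at 0.3% parasitaemia and 2% haematocrit were exposed for 72 h to eleven final concentrations. Controls were 0.13% DMSO and chloroquine 0.2441–250 nM. Cells were stained with SYBR Green-I (1:10,000) plus MitoTracker Deep Red (50 nM) for 20 min at 37 °C and read by flow cytometry. Survival was taken relative to DMSO, in triplicate over three experiments. IC50 ± SEM came from dose–response curves.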

[2] = test system: P. falciparum 3D7; format: cell-based, Plasmodium falciparum; details: Plasmodium falciparum
[3] = test system: P. falciparum gametocytes; details: read-out: IC50 against P. falciparum gametocytes; cited from earlier work
[4] = Cytotoxicity of the compounds in HEK293 cells; format: cell-based, human; details: human, HEK293 cells
Outline: (§1)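 HEK293 cells (passages 7–12, grown in DMEM with 10% FBS and penicillin/streptomycin at 37 °C, 5% CO₂) were trypsinized and seeded at 10^4 cells/well. They were exposed to test compound or DMSO vehicle for 72 h. MTT (5 mg/mL reagent) was then added for 3 h, and the formazan was dissolved in DMSO. Absorbance was read at 570 nm and dose–response curves were fitted. Each condition was run in triplicate in 3 independent experiments.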

[5] = test system: HEK293 cells; test: Cytotoxicity of the compounds in HEK293 cells; format: cell-based, human; details: MTT, 72 h, 0.0019–2 µM
Outline: as §1

[6] = test system: P. falciparum 3D7; details: cited from earlier work

IC50 ([2]; 3D7, 72 h, read-out: IC50 (nM) 3D7, Table 1, asynchronous culture, 72 h, 0.0019–2 µM, ± standard error of the mean) [nM] | IC50 ([2]; 3D7, read-out: IC50 nM 3D7, Table 2) [nM] | Compound | difference of IC50 between 3D7 and PfSR25− [1] | IC50 [3] [nM] | CC50 at 72 h [4] [nM] | cytotoxic activity in HEK293 cells [5] | action on melatonin in the cell cycle of P. falciparum 3D7 [6]
91.1 ± 18.4 | 91.1 | CN(CCCNCc1cccc2ccccc12)CCCNCc1cccc2ccccc12.Cl [TCMDC-137905, Cl.CN(CCCNCc1cccc2ccccc12)CCCNCc1cccc2ccccc12] | none of the compounds tested were significantly different between the two strains | 230 | 5550 | exhibited cytotoxic activity in HEK293 cells | –
– | – | Melatotosil | – | – | – | – | blocks the action of melatonin in the cell cycle of P. falciparum 3D7
